Screening results from PubChem.
Only some compounds are listed: those with a hit (about 2% of all), similar ones and a draw of the others.
SR-BI HDL uptake – blocks mouse SR-BI lipid uptake from DiI-HDL | hit rate 0.96% among 320,000 | inhibition, % at 12.5 µM | ldlA[mSR-BI] CHO cells, DiI-HDL uptake fluorescence, 3 h;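 active = mean replicate inhibition of at least 70% and a set share of replicates each scoring 70 or more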;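 note: 0% = median of neutral control wells and 100% = median of positive control wells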
Target sequence (Q61009 whole entry, looked up): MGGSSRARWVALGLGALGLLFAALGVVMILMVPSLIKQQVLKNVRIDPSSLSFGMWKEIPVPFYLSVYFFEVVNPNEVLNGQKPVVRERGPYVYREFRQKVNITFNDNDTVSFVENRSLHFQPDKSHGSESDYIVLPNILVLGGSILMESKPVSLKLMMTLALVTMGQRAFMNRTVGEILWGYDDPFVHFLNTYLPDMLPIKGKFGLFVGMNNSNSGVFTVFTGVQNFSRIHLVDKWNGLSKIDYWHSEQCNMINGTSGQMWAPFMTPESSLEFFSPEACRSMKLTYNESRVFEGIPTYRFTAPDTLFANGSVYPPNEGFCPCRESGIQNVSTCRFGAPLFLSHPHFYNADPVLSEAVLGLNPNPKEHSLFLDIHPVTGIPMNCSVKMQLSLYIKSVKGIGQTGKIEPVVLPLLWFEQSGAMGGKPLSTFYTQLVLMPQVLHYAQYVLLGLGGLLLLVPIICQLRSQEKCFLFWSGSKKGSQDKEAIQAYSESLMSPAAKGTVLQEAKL
NSD2 HMT inh – blocks human histone methyltransferase NSD2 | AID 743445 | NSD2 peptide methylation, AlphaScreen, 120 min | inhibition, % at 12.5 µM | hit rate 0.54% among 310,000; in the data active = inhibition above about 50%
sPLA2-III inh – Inhibits HGIII-sPLA2 liposome hydrolysis, primary screen. QFRET BODIPY PC-A2 liposome hydrolysis, fluorescence. inhibition, % at 12.2 µM. hit rate 0.56% among 370,000;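 active = inhibition above mean plus 3 SD of compounds lying within the high and low control bounds, cut at about 19% in these data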;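 note: 0% = median of test compound wells and 100% = no enzyme DMSO wells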
XiGFP reactiv – reactivates the inactive X chromosome in mouse fibroblasts | XiGFP mouse fibroblasts, % GFP-positive cells imaging, 3 d; cells co-treated with 5-aza-dC sensitizer; scaled so ellipticine positive control = 100% | activation, % at 7.58 µM | hit rate 0.055% among 360,000 | AID 743238;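 active = mean normalized replicate activation at least 10% and every replicate at or above 10%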;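 note: 0% = median of on-plate neutral control wells and 100% = ellipticine 6 µM median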
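Schedule: 3 d treatment, 15 min room-temperature fixation; system: 68-5-11 XiGFP fibroblast line; buffer or medium: DMEM plus 5-aza-dC sensitizer; control set: ellipticine 6 µM positive control; compound: one concentration, pinned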
SR-BI uptake up – SR-BI HDL lipid transfer activation | CHO ldlA[mSR-BI] cells, DiI-HDL uptake fluorescence, 3 h; 100 = double the neutral-control signal | activation, % at 12.5 µM | hit rate 0.096% among 320,000;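 active = mean replicate activation of at least 60% and every replicate at or above 60%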;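 note: 0% = median plate neutral-control signal and 100% = twice that signal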
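material = CHO ldlA[mSR-BI] cells | medium = Ham's F12 with 0.5% BSA, HEPES 25 mM, pH 7.4 | reagent = fluorescent DiI-HDL, 10 µg/mL final | compound dosing = single-point compound dose | incubation = 3 h, 37 °C | measured by = bottom-read fluorescence, 550/595 nm | measure = HDL uptake via cellular fluorescence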
ARNT TACC3 PPI – ARNT/TACC3 interaction disruption; Q9Y6A5; AlphaScreen His-ARNT PAS-B/GST-TACC3 binding, luminescence; TACC3 fragment carries E629A point mutation; inhibition, % at 9.99 µM; hit rate 0.66% among 390,000;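 active = mean inhibition of replicates at least 50% and at least half of replicates each reaching 50%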;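 note: 0% = complete ARNT plus TACC3 wells and 100% = ARNT alone without TACC3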
ARNT Alpha ctr – interferes with AlphaScreen signal, flagging false ARNT-TACC3 hits | shares compounds with ARNT TACC3 PPI | His-ARNT PASB-GST AlphaScreen artifact counter-screen, luminescence | AC50, µM (titrated, usually from 68 µM), for inactives: at the top dose activity change, negative = signal decrease | hit rate 50% among 1,200;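 active = every separate test run was called active for a drop in luminescence, with AC50 within twice the top valid dose, actives reach about 71 µM in these data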
* = called active by the depositor; · = no result given; + = active, no number; [ ] = another dose, or the depositor's remark.

SMILES	SR-BI HDL uptake	NSD2 HMT inh	sPLA2-III inh	XiGFP reactiv	SR-BI uptake up	ARNT TACC3 PPI	ARNT Alpha ctr
O=C(N[C@H]1CC[C@@H](CCn2cc(-c3ccccc3)nn2)O[C@@H]1CO)c1cnccn1	·	·	·	1	·	+	-3%[42 µM]
COC(=O)C1=COC(C)C2CN3CCc4c([nH]c5cc(OC)c(OC)cc45)C3CC12 (configuration not stated)	12	·	-30	·	-12	63*	71µM*
O=C(CCC(=O)c1cccs1)OCc1nnc(-c2ccccc2)o1	-6	-1	-2	·	6	33*	10%
CCc1cccc(C)c1NC(=O)c1cc(-c2ccncc2)nc2ccccc12	27	2	-5	0	-27	29	·
CC(C)(C)c1cc(C(=O)NCCCn2ccnc2)cc(C(C)(C)C)c1	·	-2	-20	0	·	61*	-11%
C/C=C/c1ccc([C@@H]2[C@@H](CO)N3C(=O)CN(Cc4ccc(C(=O)OC)cc4)C[C@H]23)cc1	·	·	·	0	·	·	·
O=[N+]([O-])c1cc(Cl)cc(/C=N\Nc2ccccn2)c1O	18	·	-1	·	-18	56*	25µM*
CCC(=O)Nc1nc(C)c(C(=O)NC2CCCCC2)s1	-19	-1	-4	·	19	-2	·
COc1ccc(Nc2nc(-c3cccs3)cs2)c(OC)c1	54	0	5	·	-54	-6	·
O=C(NC1Cc2ccccc2C1)[C@H]1N[C@H]2c3cccc(=O)n3C[C@H]2[C@@H]1CO	·	·	·	0	·	+	-6%[38 µM]
Cc1cccc(C(=O)Oc2cc(C)[nH]c(=O)c2[N+](=O)[O-])c1	-8	-1	9	0	8	-5	·
C[C@H](O)C#Cc1ccc([C@H]2[C@@H](CO)N3CCCCN(C(=O)c4ccncc4)C[C@H]23)cc1	·	·	·	0	·	-6	·
CO[C@@H]1CN(C)C(=O)c2ccc(NC(=O)c3cnccn3)cc2OC[C@H](C)N(C(C)=O)C[C@H]1C	·	·	·	0	·	1	·
CCOC(=O)Cc1csc(NC(=O)CN(C)S(=O)(=O)c2cccc3cccnc23)n1	-1	·	-1	0	1	-5	·
COc1ccc(-c2sc3cc4c(cc3c2C#CCO)OCO4)cc1	63	·	-3	0	-63	12	·
O=C(CSc1cccc2cccnc12)N/N=C/c1ccncc1	5	1	1	0	-5	62*	-16%
CC(C)NC(=O)c1cc2c(=O)n3ccccc3nc2s1	-13	1	17	0	13	-7	·
Nc1ncnc(NCc2ccc(F)cc2)c1[N+](=O)[O-]	0	-2	1	0	0	1	·
O=C(Nc1ccc(F)cc1)c1cnccn1	·	2	7	0	·	·	·
CO[C@@H]1CN(C)C(=O)c2ccc(NC(=O)c3ccccn3)cc2OC[C@@H](C)N(C(=O)C2CC2)C[C@H]1C	·	·	·	·	·	57*	32µM*
CCOC(=O)CN1C(=O)N[C@H](c2ccc(Br)cc2)C(C(C)=O)=C1C	-13	·	3	0	13	-3	·
CCCNC(=O)N(C)C[C@@H]1Oc2cc(C#CCOC)ccc2S(=O)(=O)N([C@H](C)CO)C[C@H]1C	·	·	·	0	·	-2	·
O=C(COC(=O)c1ccc(Cl)nc1)Nc1nnc(-c2ccccc2)o1	-9	-1	-4	0	9	79*	-14%
COc1ccc([N+](=O)[O-])cc1/C=N/NC(=O)CNC(=O)c1cccc(F)c1	-7	0	17	0	7	51*	-12%
CCc1c(C)[nH]n(-c2nc(-c3ccccc3)cs2)c1=O	8	-1	-1	0	-8	-3	·
SMILES	SR-BI HDL uptake	NSD2 HMT inh	sPLA2-III inh	XiGFP reactiv	SR-BI uptake up	ARNT TACC3 PPI	ARNT Alpha ctr
O=C(O)c1cccc(N2C(=O)C=CC2=O)c1	·	23	-3	0	·	·	·
CC1(c2ccccc2)NC(=O)N(CC(=O)Nc2nc(-c3ccccn3)cs2)C1=O (configuration not stated)	0	-5	-7	0	0	61*	56µM*
CN(C)S(=O)(=O)N1CCN(S(=O)(=O)c2ccc(F)cc2)CC1	-21	·	4	·	21	51*	0%
O=C(Cc1cccc2ccccc12)NN1C(=O)CSC1=S	-2	4	-9	0	2	-7	·
COCC(=O)Nc1ccc2c(c1)OC[C@H](C)N(C(=O)c1ccncc1)C[C@H](C)[C@@H](OC)CN(C)C2=O	·	·	·	0	·	-3	·
Cc1cc(C)n(CC(O)COc2cccc(OCC(O)Cn3nc(C)cc3C)c2)n1 (configuration not stated)	53	·	-8	·	-53	-2	·
CC(C)C#Cc1ccc2c(c1)O[C@H](CN(C)C(=O)c1cnccn1)[C@@H](C)CN([C@H](C)CO)S2(=O)=O	·	·	·	0	·	0	·
Nc1c2c(nn1-c1ccccc1)CCC2	·	3	1	0	·	2	·
COc1ccc(OC)c2[nH]c(=O)c(CCNS(=O)(=O)c3ccc(C)cc3)cc12	4	0	10	·	-4	-15	·
O=C(Nc1ccccn1)c1cc2cc([N+](=O)[O-])ccc2s1	56	4	5	0	-56	-4	·
Cc1cccc(C)c1Nc1c(-c2ccccn2)nc2ccccn12	14	24	12	3	-14	65*	18µM*
O=C(NCCCn1ccnc1)c1ccc2nccnc2c1	-10	-6	-1	0	10	58*	-8%
Cc1ccc(S(=O)(=O)N2CCOCC2)cc1NC(=O)CNCc1ccccn1	-8	-61	0	0	8	65*	50µM*
CO[C@H]1CN(C)C(=O)c2ccc(NC(=O)c3nc4ccccc4s3)cc2OC[C@@H](C)N(Cc2ccncc2)C[C@H]1C	·	·	·	0	·	1	·
C/C(=N\NC(=O)c1ccc(N2CCCC2=O)cc1)c1ccc(O)cc1O	27	3	8	0	·	-2	·
COc1ccc(NC(=O)c2cc(-c3ccccc3)on2)cc1	-16	-2	1	0	16	-2	·
O=S(=O)(N[C@H]1CC[C@@H](CCn2cc(-c3ccccn3)nn2)O[C@@H]1CO)c1cccc(Cl)c1	·	·	·	-1	·	95*	48µM*
Cc1ccc(C)c(CSc2ccc3nnc(-c4ccccn4)n3n2)c1	29	5	1	0	-29	55*	-11%
